In the library only some 11% were active in any assay of this set; here they are far more common.
S1P3 agonist = human S1P3 receptor agonists, primary screen, cell-based, primary and confirmation, NFAT-BLA reporter | Sphingosine 1-phosphate receptor 3 (Homo sapiens), Q99500 | activation, % at 4.5 µM | AID 373, 2006 | S1P3 NFAT-BLA reporter cells, agonism, FRET ratio; relative to 1 µM S1P, basal subtracted | hit rate 0.1% among 60,000;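 active means activation above the screen-wide mean plus 3 SD, cut at about 4.5% in these data, passing the limit was not always enough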
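Benchmarks: high control 1 µM S1P / System: stable CHO line with human S1P3, Gα16, NFAT-BLA reporter / Dosing: single compound concentration, 4.5 µM final / Timing: 4 h compound at 37 °C, 2 h substrate at RT / Measured by: FRET β-lactamase substrate fluorescence, excitation 405 nm, 460/535 nm emission ratio, background-subtracted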
M1 agonist = M1 muscarinic receptor agonists, primary screen, CHO-M1 cells, Fluo-4 calcium, agonist mode; hit rate 3% among 64,000; Muscarinic acetylcholine receptor M1; Fluo-4 calcium fluorescence; active compounds read high; B-score at 10 µM;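 active means fluorescence rise, raw or as B-score row- and column-corrected plate score, outside the 99.7% band of its plate's samples, either direction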
M1 antagonist = antagonists of rat M1 muscarinic receptor; Muscarinic acetylcholine receptor M1 (Rattus norvegicus), P08482; CHO-M1 cells, Fluo-4 calcium, ACh EC80 antagonist mode; active compounds read low; B-score at 10 µM; hit rate 3.4% among 64,000; AID 628, 2007;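 active means calcium fluorescence response, raw or row-and-column corrected B-score, differing from the plate sample mean either way at a set confidence level, mostly lower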
Target sequence (P08482 whole entry, looked up): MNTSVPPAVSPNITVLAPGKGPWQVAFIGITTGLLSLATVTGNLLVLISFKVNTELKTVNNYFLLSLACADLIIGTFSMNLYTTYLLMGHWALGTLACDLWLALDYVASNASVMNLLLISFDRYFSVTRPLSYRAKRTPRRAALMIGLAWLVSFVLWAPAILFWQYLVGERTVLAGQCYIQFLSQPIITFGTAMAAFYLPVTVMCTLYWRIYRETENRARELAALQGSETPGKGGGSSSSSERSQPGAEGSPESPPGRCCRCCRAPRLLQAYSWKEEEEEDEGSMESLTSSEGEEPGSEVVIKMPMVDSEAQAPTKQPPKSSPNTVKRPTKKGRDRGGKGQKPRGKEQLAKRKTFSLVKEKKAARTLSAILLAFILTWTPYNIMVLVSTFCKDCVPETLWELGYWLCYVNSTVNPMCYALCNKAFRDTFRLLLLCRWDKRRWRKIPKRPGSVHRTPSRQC
S1P1 ag-PAM = S1P1 agonists and agonism potentiators, primary screen, cell-based, primary and confirmation screens, CRE-bla reporter; hit rate 0.57% among 56,000; Sphingosine 1-phosphate receptor 1 (Homo sapiens), P21453; S1P1 CRE-bla cells, forskolin, beta-lactamase FRET, potentiator mode; S1P1 agonist co-added at EC20, 2 nM; 100% = saturating reference agonist, 0% = basal; activation, % at 9.5 µM;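 active means activation above a cutoff set at the mean activation of all tested compounds plus 3 SD, cut at about 54% in these data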;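 further: forskolin at 4 µM as EC80 and the EC20 agonist is SEW2871; 100% = SEW2871 at its EC100 plus forskolin at EC80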
D1 mod = D1 CRE-luciferase signal change, two-sided – cell-based, HEK293 D1, dopamine EC30, D1 allosteric modulator project, primary screen. hit rate 5.9% among 58,000. B-score at 10 µM. dopamine EC30 potentiation; actives deviate in either direction;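 active means luminescence count or its row- and column-corrected plate score outside the 99.7% band of the plate's sample wells, on either side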
D1 PAM confirm = D1 receptor positive allosteric modulators, retest, confirmation, cell-based, HEK293 D1, CRE-luciferase, duplicate | shares compounds with D1 mod | dopamine EC30 potentiation; active compounds read high | luminescence at 10 µM | hit rate 88% among 2,200 | AID 642, 2007;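 active means luminescence in either of two replicates above the same-plate mean plus 3 SD of the low-dose dopamine control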
D1 no dopamine = D1 receptor agonism without dopamine, confirmation, mechanism study for D1 allosteric modulator project, cell-based, HEK293 D1, CRE-luciferase, secondary assay 1; shares compounds with D1 mod; luminescence, no dopamine; active compounds read high; hit rate 0.8% among 1,900; luminescence at 10 µM; in the data active means luminescence above about 3900
Isoprot counter = isoproterenol response counter-screen activity for D1 modulators. shares compounds with D1 mod. hit rate 63% among 2,200. AID 647. HEK293 D1 CRE-luciferase, isoproterenol EC30 counter-screen; active compounds read high. luminescence at 10 µM;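 active means luminescence in either replicate above plate mean of wells with a partly effective reference agonist dose plus 3 SD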;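 further: isoproterenol raises cAMP through native beta-adrenoceptor Gs so signal bypasses D1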
The depositor's hits bear a star; · = not tested or not shown.

SMILES | S1P3 agonist | M1 agonist | M1 antagonist | S1P1 ag-PAM | D1 mod | D1 PAM confirm | D1 no dopamine | Isoprot counter
N#C/C(=C(/O)CN1CCOCC1)c1nc(-c2ccccc2)cs1 | 0 | -0.0064 | 0.87 | 3 | 0.14 | · | · | ·
CN(C)S(=O)(=O)NCc1ccc2c(c1)OCO2 | -1 | 0.025 | 0.049 | -2 | 0.31 | · | · | ·
COc1cc(OC)cc(C(=O)N2CCN(C(=O)c3ccc(OC)c(OC)c3)CC2)c1 | -1 | 2.3 | 0.31 | · | 14* | 19992* | 1652 | 3732*
C=CCc1ccccc1OCC(O)CN1CCN(c2ccc(C)cc2)CC1 (centres undefined) | -1 | -0.065 | 0.66 | -8 | · | · | · | ·
COc1ccc(Cc2noc(-c3ccc(OC)c(OC)c3)n2)cc1OC | -1 | -0.8 | -0.095 | -11 | 12* | 10328* | 1376 | 5344*
COc1ccc2cc(CN(CC3COCCO3)S(=O)(=O)c3ccc(Cl)cc3)c(=O)[nH]c2c1 (centres undefined) | -1 | -0.39 | -0.082 | -14 | 2 | · | · | ·
O=C(Oc1ccc2ccc(=O)oc2c1)N1CCOCC1 | 0 | -0.86 | -0.0094 | -3 | 3.1* | 5096 | 1644 | 2872
O=C(CN1CCC(O)(c2ccccc2F)CC1)NCCc1c[nH]c2ccccc12 | -1 | -0.021 | -1.3 | -6 | 0.63 | · | · | ·
COC(=O)C1=C(C)Nc2ccc(C)cc2S1 | 0 | 0.64 | 0.14 | -10 | 8.7* | 11576* | 1468 | 3380*
O=S(=O)(Cc1ccccc1)N1CCN(Cc2ccc3c(c2)OCO3)CC1 | · | · | · | · | -0.016 | · | · | ·
CSc1nncc(-c2ccc(F)cc2)n1 | -2 | 0.79 | 2.6* | 0 | 8.2* | 8776* | · | 2888*
COc1ccc(S(=O)(=O)N(C)CC(=O)NCc2cccnc2)cc1C | 0 | -0.56 | -0.91 | · | 0.096 | · | · | ·
COc1ccc2nc(NC(=O)C3CCCN3S(=O)(=O)c3ccc(C)cc3)sc2c1 (centres undefined) | -1 | -0.4 | -0.3 | 7 | -1.5 | · | · | ·
O=C(CSc1nnc(Cc2ccccc2)o1)Nc1ccc(Br)cn1 | 0 | -0.86 | -0.11 | 2 | -0.53 | · | · | ·
COc1ccc(-c2noc(CCC(N)=O)n2)cc1OC | -1 | 0.0055 | 2.3 | -6 | 3.6* | 13684* | 1704 | 3000
CCCCCn1c(-c2ccco2)nc2nc3ccccc3nc21 | 1 | 0.012 | -0.39 | 0 | 12* | 18024* | 1828 | 3868*
CCOc1cc2[nH]c(=O)n(Cc3cccc(OC)c3)c(=O)c2cc1OCC | -1 | -0.069 | 0.037 | -7 | 17* | 22168* | 1776 | 4764*
CC(C)(C)n1ncc2c(=O)n(Cc3ccc(Cl)cc3Cl)cnc21 | -1 | 0.0054 | -0.12 | -23 | 2 | · | · | ·
C1=CC2CC1CC2CNCc1ccco1 (centres undefined) | 1 | -0.49 | -0.16 | -9 | -0.29 | · | · | ·
O=C(Cc1c[nH]c2ccccc12)NCc1ccc2c(c1)OCO2 | 0 | 0.23 | 1.1 | 29 | -1.3 | · | · | ·
Cc1nc(Nc2ncc3c(n2)CCCC3=O)nc2ccccc12 | 0 | 0.92 | 0.66 | -9 | · | · | · | ·
O=C(N1CCOCC1)C(F)(F)C(F)(F)C(F)(F)C(F)(F)C(=O)N1CCOCC1 | 0 | -0.16 | 0.45 | -12 | -0.3 | · | · | ·
C=CCN1C(=O)/C(=C2\SC(N3CCOCC3)=NC2=O)c2cc(Br)ccc21 | -2 | 0.05 | -0.12 | -22 | 9* | 17804* | 1580 | 4584*
Cc1nn(-c2ccccn2)c(C)c1Oc1ccccc1O | 0 | -0.0028 | -0.78 | 0 | 3.8* | 4864 | 1224 | 2556
CCOC(=O)C1CCCN(Cc2cc(Br)ccc2OC)C1 (centres undefined) | 0 | · | · | -3 | -4.8 | · | · | ·
SMILES | S1P3 agonist | M1 agonist | M1 antagonist | S1P1 ag-PAM | D1 mod | D1 PAM confirm | D1 no dopamine | Isoprot counter
CCN(CC)S(=O)(=O)c1cccc(-c2nnc(SCCOc3ccccc3)o2)c1 | 0 | -0.47 | -0.45 | 6 | 14* | 5768 | 1568 | 2704
CCn1c(=O)c2c(nc(SCC(=O)NCC3CCCO3)n2C)n(C)c1=O (centres undefined) | 0 | -0.53 | 0.031 | -3 | 0.67 | · | · | ·
CCCCN(CC)S(=O)(=O)N1CCC(C(=O)NCc2ccc(F)cc2)CC1 | 0 | -1.6 | -0.6 | -5 | -0.81 | · | · | ·
CCCOc1ccccc1Nc1nnc(C)c(=O)[nH]1 | 0 | -0.2 | -0.28 | -10 | -0.13 | · | · | ·
O=S(=O)(Nc1cc(Cl)ccc1N1CCCCC1)c1cccs1 | 1 | -0.21 | 0.12 | 15 | 29* | 7016* | 1392 | 2556
NC(=O)CC1NC(=O)c2ccccc21 (centres undefined) | 0 | 0.27 | -0.91 | -15 | -1.8 | · | · | ·
Cc1oc(-c2cccc(Cl)c2)nc1CN1CCC(C(=O)N2CCN(c3ccccn3)CC2)CC1 | 0 | 2.8 | -1.8 | -11 | -0.8 | · | · | ·
CN1C(=O)C(O)(C2COC(C)(C)CC2=O)c2cc(Br)ccc21 (centres undefined) | -1 | 0.14 | -0.49 | 24 | -0.2 | · | · | ·
Nc1nnc(-c2cn(-c3ccccc3)nc2-c2ccccc2)o1 | 1 | 0.99 | -1.9 | 0 | 3* | 15252* | 1756 | 3772*
CCC1Oc2ccc(C)cc2N(CC(=O)NCCN2C(C)CCCC2C)C1=O (centres undefined) | 0 | 0.32 | -1.8 | 4 | 5* | 4656 | 1552 | 2612
COCCn1c(=NC(=O)c2ccc3c(c2)OCO3)c(C#N)cc2c(=O)n3cccc(C)c3nc21 | 0 | 0.66 | -0.017 | -22 | 0.7 | · | · | ·
Cc1ccc2c(c1)-c1c(ssc1=S)C(C)(C)N2C(=O)CSc1nncn1C | -1 | -0.51 | -1 | 6 | 3.8* | 11288* | 1508 | 5168
COc1ccc(S(=O)(=O)N2CCSC2c2ccc(OC)c(OC)c2)cc1 (centres undefined) | -1 | -1.2 | -0.63 | -13 | 4.2* | 10220* | 1664 | 2836
CCOc1c(S(=O)(=O)N2CCCC2)ccc(Cl)c1Cl | -1 | 0.086 | 0 | -10 | 12* | 11948* | 1540 | 3712*
O=P1(c2ccccc2)C=Cn2c1cc1c2CCCC1 (centres undefined) | 1 | -0.28 | 0.58 | -16 | -1.4 | · | · | ·
Nc1nc(Nc2ccccc2Br)nc(C(F)(F)F)n1 | 1 | -0.045 | -2.5 | -33 | 7.3* | 15052* | 1632 | 3612*
O=C(NCc1ccco1)c1cnn2c(C(F)F)cc(-c3ccccc3)nc12 | -1 | -1.1 | -1 | · | 5.2* | 7604* | 1664 | 3160*
N#Cc1c2n(c3c(=O)n(Cc4ccc(Cl)cc4)cnc13)CCCC2 | 0 | -0.61 | -0.26 | · | 2.6* | 10052* | 1408 | 3896*
COC(=O)c1sc(=S)sc1C(=O)OC | 0 | -0.7 | 0.26 | 14 | 3.3* | 8136* | 1608 | 2764

From PubChem BioAssay
